NadD block – NadD (S. aureus) enzyme inhibition | purified NadD enzyme, colorimetric absorbance read-out | inhibition, % at 20 µM | actives 0.78% (n = 360,000); in the data active = inhibition above about 26%
rCAG RNA binder – binds r(CAG) RNA repeats; actives 1.3% (n = 370,000); AID 651821; r(CAG) RNA repeat, TO-PRO-1 dye displacement fluorescence; inhibition, % at 3 µM;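 active = inhibition above the plate cutoff, the mean of all test compounds on that plate plus 3 SD, cut at about 35% in these data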;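 note: higher means more dye released from RNA so lower well fluorescence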
ASAP1 inh – blocks human ASAP1-stimulated Arf1 GTP hydrolysis; Q9ULH1; GDP FP detection; inhibition, % at 16.5 µM; actives 0.19% (n = 360,000); in the data active = inhibition above about 25%
Target sequence (Q9ULH1 325-724 limits assumed): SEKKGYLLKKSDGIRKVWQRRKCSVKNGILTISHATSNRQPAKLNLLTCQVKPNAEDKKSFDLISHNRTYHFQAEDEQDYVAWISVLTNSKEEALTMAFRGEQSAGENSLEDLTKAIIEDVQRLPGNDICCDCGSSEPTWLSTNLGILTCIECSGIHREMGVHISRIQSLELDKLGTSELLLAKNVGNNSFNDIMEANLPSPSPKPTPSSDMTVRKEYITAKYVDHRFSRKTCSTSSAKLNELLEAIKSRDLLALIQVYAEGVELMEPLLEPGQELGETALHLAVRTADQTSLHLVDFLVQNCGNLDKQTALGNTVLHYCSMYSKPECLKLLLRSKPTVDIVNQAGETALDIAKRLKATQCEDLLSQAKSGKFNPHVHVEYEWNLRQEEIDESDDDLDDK
ARFGAP1 inh – inhibitors of rat ARFGAP1. Q62848. AID 651572. inhibition, % at 16.5 µM. Arfgap1-stimulated ARF1 GTP hydrolysis, GDP FP detection. actives 0.26% (n = 360,000);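 active = inhibition above a per-plate limit, mean inhibition of low control wells plus 3 SD, cut at about 25% in these data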
Target sequence (Q62848 1-136 limits assumed): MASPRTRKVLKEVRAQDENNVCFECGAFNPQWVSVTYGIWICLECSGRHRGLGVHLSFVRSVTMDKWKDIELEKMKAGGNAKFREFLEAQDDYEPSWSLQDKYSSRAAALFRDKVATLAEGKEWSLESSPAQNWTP
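System: truncated rat Arfgap1 GAP domain / Medium: HEPES-based buffer, pH 7.5 / Also added: N-terminally truncated human ARF1-GTP substrate / Incubation: enzyme reaction 120 min at 25 °C after 20 min preincubation / Measured by: FP of antibody-bound GDP Alexa 633 tracer, ex 620/em 688 nm / Replicates: singlicate, each compound tested once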
NadD conf – NadD (S. aureus) inhibition, single concentration confirmation; AID 624309; actives 13% (n = 2,000); shares compounds with NadD block; inhibition, % at 20 µM; purified S. aureus NadD, colorimetric enzyme assay; in the data active = inhibition mostly above about 42%, no sharp cut-off; inactive = mostly below about 42%
Each line names hits and unclear results; the compound was inactive in the other large screens (follow-up assays come after a bar, where shown). Compounds with a hit are over-represented: about 2.2% of the library has one in this group of screens.

Fc1ccc(SCCc2ccncc2)cc1	none
COc1ccc2cc(C(=O)Nc3ccccc3)sc(=O)c2c1OC	none
COc1ccc(C(C)c2cn(C)c3ccccc23)cc1 (centres undefined)	none (no result: NadD block, ASAP1 inh, ARFGAP1 inh)
COC(=O)CCN1CCSCCS1(=O)=O	none (no result: NadD block)
Cc1cccn2c(=O)c3cc(S(=O)(=O)c4ccccc4)c(=N)n(Cc4ccc(F)cc4)c3nc12	NadD block 32 | NadD conf inactive
O=C(N/N=C/c1cccc([N+](=O)[O-])c1)c1cc2c(ccc3ccccc32)o1	none
Brc1ccc(-c2ccc(/C=N/Nc3nncc(-c4ccccc4)n3)o2)cc1	NadD block 29 | NadD conf inactive
COc1ccc(-n2c(COc3ccc(Cl)cc3)nnc2SCC(=O)c2ccc(-c3ccccc3)cc2)cc1	none (no result: NadD block, ASAP1 inh, ARFGAP1 inh)
CCOc1ccc2nc(N3C(=O)/C(=C/c4ccccc4)NC3=S)sc2c1	NadD block 32.9 | NadD conf inactive
CCCCOC(=O)c1c(C)oc2ccc(NS(=O)(=O)c3ccc4c5c(cccc35)C(=O)N4)cc12	NadD block 32.0 | NadD conf inactive
COc1ccc(NC(=O)CSc2nc3nc(-c4cccs4)cc(C(F)(F)F)c3c(=O)[nH]2)c(OC)c1	NadD block 40 | NadD conf 60
Cc1ccc([N+](=O)[O-])cc1-c1ccc(/C=N/NC(=O)c2cc3c(ccc4ccccc43)o2)o1	NadD block 33 | NadD conf inactive
O=C(CCCCCn1c(=S)[nH]c2ccc(Br)cc2c1=O)NCC1CCCO1 (centres undefined)	none
Cc1cc(C)c(Nc2n[nH]c(=S)s2)cc1C	NadD block 44 | NadD conf inactive
CC(C)(C)S(=O)N1Cc2cc(C(=O)NCc3ccc4c(c3)OCO4)nc(-c3cccc(-c4cc5ccccc5o4)c3)c2[C@@H]1CCO (some centres undefined)	NadD block 33 | NadD conf inactive
Cc1ccc(-c2cc(-c3ccccc3Cl)[nH]n2)c(O)c1	none
O=C(N/N=C/c1ccccn1)c1cc(-c2ccc(Cl)cc2)nc2ccccc12	NadD block 31.0 | NadD conf inactive
CCc1ccc([C@@H]2CC=C(C(=O)O)CN2S(=O)(=O)c2ccc(C)cc2)cc1	none
O=C(CCCn1c(=S)[nH]c2cc3c(cc2c1=O)OCO3)N1CCN(c2ccccc2)CC1	none
O=S(=O)(c1ccc(NC(=S)N/N=C/c2ccc(Oc3ccccc3)cc2)cc1)N1CCOCC1	NadD block 28.4 | NadD conf inactive
CCC(C)CNC(=O)c1[nH]c(C(F)(F)F)nc1-c1ccccc1 (centres undefined)	none
N#CCn1cc(/C=N/NC(=O)c2cc3c(ccc4ccccc43)o2)c2ccccc21	NadD block 31 | NadD conf inactive
O=C(C1CC1)N1CCc2cc(Br)c(S(=O)(=O)NCCCN3CCCCC3)cc21	none (no result: NadD block, ASAP1 inh, ARFGAP1 inh)
CCc1ccc(C2CC(=O)N3CN(c4ccccc4)CSC3=C2C#N)cc1 (centres undefined)	NadD block 64 | NadD conf inactive
COc1ccc(C(=O)COC(=O)/C=C/c2ccccc2)cc1	none
Cc1cccc(-c2nnn3c2nc(NCCc2ccc(S(N)(=O)=O)cc2)c2ccccc23)c1	NadD block 34 | NadD conf inactive
CCCNC(=O)c1ccc(N2CCC3(CC2)CC(c2cccc(Br)c2)=NO3)c(NC(=O)c2ccc(Cl)c([N+](=O)[O-])c2)c1	NadD block 30.5 | NadD conf inactive
N#CCC(=O)Nc1ccc(C(=O)OC(C(=O)Nc2ccc([N+](=O)[O-])cc2Br)c2ccccc2)cc1 (centres undefined)	NadD block 46 | NadD conf inactive
O=C(Nc1ccc(Cl)c(Cl)c1)Nc1nnc(-c2ccncc2)s1	NadD block 60.9 | NadD conf inactive
O=c1[nH]c(CN2CCN(Cc3ccccc3)CC2)nc2scc(-c3ccccc3)c12	none
Cc1cccc(NC(=O)c2nc[nH]c2C(=O)NCCCCCCNC(=O)c2[nH]cnc2C(=O)Nc2cccc(C)c2)c1	NadD block 37 | NadD conf inactive
COc1ccc(CNC(=O)C2CCN(S(=O)(=O)c3ccc4nc5c(c(C(=O)O)c4c3)CCCC5)CC2)cc1	none
O=C(NCc1ccccc1Cl)C1CCC(CNS(=O)(=O)c2cccc3cccnc23)CC1 (centres undefined)	none (no result: NadD block, ASAP1 inh, ARFGAP1 inh)
Cc1ccc(-c2ccc(/C=N\NC(=O)c3cc4c(ccc5ccccc54)o3)o2)cc1[N+](=O)[O-]	NadD block 45 | NadD conf inactive
CC1(C(=O)NS(=O)(=O)c2ccc(Cl)s2)CCN1C(=O)Cc1cc(F)ccc1F (centres undefined)	none
C[C@@H]1CN([C@H](C)CO)S(=O)(=O)c2ccc(Br)cc2O[C@H]1CN(C)CC1CCOCC1	none (no result: NadD block)
Cc1sc2nc(SCc3nc4ccccc4[nH]3)n(Cc3ccco3)c(=O)c2c1C	NadD block 35 | NadD conf inactive
Cc1ccccc1OCc1nnc(SCC(=O)Nc2ccc3nc(SCC(=O)Nc4ccccc4)sc3c2)n1C	NadD block 32 | NadD conf inactive
COc1cccc(-c2cc3nc(-c4ccccc4)cc(N4CCN(C(=O)c5ccoc5)CC4)n3n2)c1	none
CC1(C)CC(=O)c2c(nc(SCC(=O)Nc3nsc(-c4ccccc4)n3)c(C#N)c2-c2ccccc2)C1	NadD block 39 | NadD conf inactive
CCCNc1c(F)c(F)c2c(C)c3ccccc3nc2c1F	NadD block 39 | NadD conf inactive
O=C(OCc1cn(Cc2ccccc2F)nn1)N1CCOCC1	none (no result: NadD block, ASAP1 inh, ARFGAP1 inh)
COc1cc(C=C2CCCC(=Cc3ccc(OCC4CO4)c(OC)c3)C2=O)ccc1OCC1CO1 (centres undefined)	none
N=c1scc(-c2ccccc2)n1/N=C/c1ccco1	NadD block 38 | NadD conf inactive
O=C(Nc1ccccc1)Nc1cccc(C(F)(F)F)c1	none
CN=c1scc(C)n1/N=C/c1cc(Br)c(O)c(Br)c1	none
COc1ccc(C2(SCC(N)C(=O)O)c3ccccc3-c3ccccc32)cc1 (centres undefined)	NadD block 36.4 | NadD conf inactive
CN(C)CC(=O)N[C@@H]1C[C@@H]2O[C@@H](CO)CC[C@@H]2O[C@@H]1CCc1ccc(-c2ccc(F)cc2)cc1	none (no result: NadD block, ASAP1 inh, ARFGAP1 inh)
O=C1C(Cc2ccccc2)Nc2ncnc(N3CCN(c4ccccc4)CC3)c2N1Cc1ccc(Br)cc1 (centres undefined)	NadD block 41.7 | NadD conf inactive
CN(C)C(=O)C[C@@H]1CC[C@@H](NC(=O)C2CCC2)[C@@H](CO)O1	none (no result: NadD block)
COc1ccc(/C=C(\C#N)C(=O)OCC(=O)Nc2ccc(-c3nc4ccc(C)cc4s3)cc2)cc1	NadD block 29.2 | NadD conf inactive
CCOc1c(Cl)cc(CNc2ccc(N3CCCC3)cc2)cc1OC	NadD block 33 | NadD conf inactive
Cc1cccc(N2CCN(C(=O)CCCn3c(=S)[nH]c4cc5c(cc4c3=O)OCO5)CC2)c1C	NadD block 56 | NadD conf inactive
COc1ccc(Cn2c(SCc3cc(C)ccc3C)nc3cc(OC)c(OC)cc3c2=N)cc1	NadD block 39 | NadD conf inactive

Source: PubChem
